Measurements gathered from unrelated publications.
Compare with care: the assays were run in different laboratories.

SMILES | tested on | test | system | setting | measurement | result
CNC(=O)c1ccc(-c2cnn3ccc(C(=O)N(C)c4ccc(Cl)c(C(=O)OC)c4)cc23)cc1 |  |  | female C57BL/6 mouse, plasma | oral, 1 mg/kg/day | Cmax | 0.1 ng/mL
COCC1=N[C@@]2(O)[C@H](C(=O)N(C)OC)[C@@H](c3ccccc3)[C@]3(c4ccc(OC)cc4)Oc4cc(OC)cc(OC)c4[C@]23N1 | Vero | cell growth or viability, MTT |  | 24 h | CC50 | > 20 µM
COc1ccsc1CNCC[C@@]1(c2ccccn2)CCOC2(CCCC2)C1 |  |  | human, plasma | intravenous, 3 mg, single dose, healthy volunteers, infusion | Vd | 129 L
NCCNC(=O)O[C@H]1CCC[C@@]2(C1)OOC1(O2)C2CC3CC(C2)CC1C3 (some centres unmarked) |  |  | male CD-1 mouse, plasma | oral, 10 mg/kg | Cmax | 240 ng/mL
CC(O)(CS(=O)(=O)c1ccc(F)cc1)C(=O)Nc1ccc(C#N)c(C(F)(F)F)c1 (centres unmarked) | Vero | cell growth or viability, resazurin |  |  | CC50 | > 100 µM
CNC(=O)c1ccc(-c2cnn3ccc(C(=O)N(C)c4ccc(Cl)c(C(=O)O)c4)cc23)cc1 |  |  | female C57BL/6 mouse, plasma | oral, 3 mg/kg/day | Cmax | 1 ng/mL
COc1ccc([C@@]23Oc4cc(OC)cc(OC)c4[C@@]24N=C(C2CC2)N[C@@]4(O)[C@H](C(=O)N(C)OC)[C@H]3c2ccccc2)cc1 | Vero | cell growth or viability, MTT |  | 24 h | CC50 | > 20 µM
CC(C)(N)CNC(=O)O[C@H]1CCC[C@@]2(C1)OOC1(O2)C2CC3CC(C2)CC1C3 (some centres unmarked) |  |  | male CD-1 mouse, plasma | oral, 10 mg/kg | Cmax | 191 ng/mL
